Measured values reported in ChEMBL document CHEMBL2010714, “Radical-regulating and antiviral properties of ascorbic acid and its derivatives” (Bioorg Med Chem Lett, 2012).

Test system: not listed separately
Experiment: Cytotoxicity against human RD cells assessed maximun non-toxic concentration
Assay type: cell-based
Conditions: not given
Outline: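 Maximum non-toxic concentration determined in uninfected human RD cell culture after 72 h incubation with compound.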

| SMILES | MNTC [mM] |
| --- | --- |
| O=C1O[C@H]([C@@H](O)CO)C(O)=C1O[C@H]1O[C@H](CO)[C@@H](O)[C@H](O)[C@H]1O | 1.18 |
| CCCCCCCCCCCCCCCC(=O)OC[C@H](O)[C@H]1OC(=O)C(O[C@H]2O[C@H](CO)[C@@H](O)[C@H](O)[C@H]2O)=C1O | 0.0868 |
| COC1=C(OC)[C@@H]([C@@H]2COC(C)(C)O2)OC1=O | 1.64 |
| COC1=C(OC)[C@@H]([C@@H](O)CO)OC1=O | 1.96 |
| O=C1O[C@H]([C@@H](O)CO)C(O)=C1O [ASCORBIC ACID] | 2.27 |
| CCCCCCCCCCCCCCCC(=O)OC[C@H](O)[C@H]1OC(=O)C(O)=C1O [ASCORBYL PALMITATE] | 0.24 |

Test system: Human alphaherpesvirus 1
Experiment: Antiviral activity against Herpes simplex virus type 1 infected in human RD cells assessed as inhibition of virus-induced cytopathic effect
Assay type: functional, organism-based
Conditions: Human alphaherpesvirus 1, RD
Outline: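 Human RD cells infected with HSV-1. Cytopathic-effect method. Activity criterion: reduction in virus titer with test compound versus untreated infected control. EC50 and EC90 taken as concentrations suppressing virus replication by 50% and 90%. Maximum non-toxic concentration determined separately in uninfected cultures after 72 h incubation.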

| SMILES | EC50 [µM] | EC90 [µM] |
| --- | --- | --- |
| O=C1O[C@H]([C@@H](O)CO)C(O)=C1O[C@H]1O[C@H](CO)[C@@H](O)[C@H](O)[C@H]1O | 16.3 | 26.9 |
| CCCCCCCCCCCCCCCC(=O)OC[C@H](O)[C@H]1OC(=O)C(O[C@H]2O[C@H](CO)[C@@H](O)[C@H](O)[C@H]2O)=C1O | 4.5 | 6.2 |
| COC1=C(OC)[C@@H]([C@@H]2COC(C)(C)O2)OC1=O | > 1640 | – |
| COC1=C(OC)[C@@H]([C@@H](O)CO)OC1=O | 1810 | 3280 |
| O=C1O[C@H]([C@@H](O)CO)C(O)=C1O [ASCORBIC ACID] | > 2270 | – |
| CCCCCCCCCCCCCCCC(=O)OC[C@H](O)[C@H]1OC(=O)C(O)=C1O [ASCORBYL PALMITATE] | > 240 | – |

Test system: not listed separately
Experiment: Selectivity ratio of MNTD for human RD cells to EC50 for HSV1
Assay type: ADME, cell-based
Conditions: not given
Outline: (§1)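 HSV-1-infected human RD cells were assessed by cytopathic effect. Virus titer reduction relative to untreated control gave concentrations suppressing replication by 50% and 90% (EC50, EC90). Maximum non-toxic concentration was found in uninfected RD cells after 72 h. The ratio divides MNTC by EC50 or EC90.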

| SMILES | selectivity ratio |
| --- | --- |
| O=C1O[C@H]([C@@H](O)CO)C(O)=C1O[C@H]1O[C@H](CO)[C@@H](O)[C@H](O)[C@H]1O | 72.7 |
| CCCCCCCCCCCCCCCC(=O)OC[C@H](O)[C@H]1OC(=O)C(O[C@H]2O[C@H](CO)[C@@H](O)[C@H](O)[C@H]2O)=C1O | 19.2 |
| COC1=C(OC)[C@@H]([C@@H]2COC(C)(C)O2)OC1=O | < 1 |
| COC1=C(OC)[C@@H]([C@@H](O)CO)OC1=O | 1.1 |
| O=C1O[C@H]([C@@H](O)CO)C(O)=C1O [ASCORBIC ACID] | < 1 |
| CCCCCCCCCCCCCCCC(=O)OC[C@H](O)[C@H]1OC(=O)C(O)=C1O [ASCORBYL PALMITATE] | < 1 |

Test system: not listed separately
Experiment: Selectivity ratio of MNTD for human RD cells to EC90 for HSV1
Assay type: ADME, cell-based
Conditions: not given
Outline: as §1

| SMILES | selectivity ratio |
| --- | --- |
| O=C1O[C@H]([C@@H](O)CO)C(O)=C1O[C@H]1O[C@H](CO)[C@@H](O)[C@H](O)[C@H]1O | 43.9 |
| CCCCCCCCCCCCCCCC(=O)OC[C@H](O)[C@H]1OC(=O)C(O[C@H]2O[C@H](CO)[C@@H](O)[C@H](O)[C@H]2O)=C1O | 13.9 |
| COC1=C(OC)[C@@H]([C@@H](O)CO)OC1=O | 0.6 |
